The subject of test [1] is Drosophila melanogaster. Description: Adulticidal activity against adult Drosophila melanogaster (males/females 1:1 ratio) assessed as mortality at 0.5 ng/adult measured after 3 hr. In kind it is functional, organism-based.
Test [2] has as its system Drosophila melanogaster. Description: Adulticidal activity against adult Drosophila melanogaster (males/females 1:1 ratio) assessed as mortality at 1 ng/adult measured after 3 hr. In kind it is functional, organism-based.
Test [3] relates to Drosophila melanogaster. Description: Adulticidal activity against adult Drosophila melanogaster (males/females 1:1 ratio) assessed as mortality at 2 ng/adult measured after 3 hr. In kind it is functional, organism-based. In outline:
(§1)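 Topical dose applied to the abdomen of ice-immobilised adults, 5–7 days old, in 0.5 μL acetone. Controls received acetone only. Flies were held at 25 °C, RH >60%, on a 12 h light/dark cycle. Thirty flies per dose, three replicates. Survival was recorded 3 h after treatment. Mortality means inability to move, with recovery checked.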

Test [4] deals with Drosophila melanogaster. Description: Adulticidal activity against adult Drosophila melanogaster (males/females 1:1 ratio) assessed as mortality measured after 3 hr. It is filed as functional. The method in brief:
as §1

The subject of test [5] is Drosophila melanogaster. As to the kind of experiment: Adulticidal activity against adult Drosophila melanogaster (males/females 1:1 ratio) assessed as mortality at 20 ng/adult measured after 3 hr. In kind it is functional, organism-based. The method in brief: as §1

Molecules are shown by their SMILES. Activity calls are given as the source filed them. The rule behind the calls is not given here.

As to `C[C@H]1CC=CC(=O)O1` [(+)-(6S)-PARASORBIC ACID], the result in test [1] and in test [2] was inactive. Moreover, the result in test [3] and in test [5] was Active. Also, the LD50 in test [4] is 1.44 µg.

For `C[C@@H]1CC[C@H]2[C@H](C)CC[C@@H](c3ccoc3)N2C1` [(-)-7-EPI-DEOXYNUPHARIDINE], the LD50 in test [4] stood at 0.9 µg.

Turning to `COc1ccc2c(c1OC)CN1CCc3cc4c(cc3[C@@H]1C2)OCO4` [CANADINE], the LD50 in test [4] is 2.5 µg.

Regarding `C=C(C)[C@H]1Cc2c(ccc3c2O[C@@H]2COc4cc(OC)c(OC)cc4[C@@H]2C3=O)O1` [ROTENONE], the LD50 in test [4] worked out at 3.68 µg.

The record behind these values is ChEMBL document CHEMBL3045078, “Insecticidal effect and chemical composition of the volatile oil from Bergenia ligulata” (2011).
